ROMK primary – ROMK potassium channel modulators, primary screen, cell-based, thallium flux, MLSMR library. 130,000 tested, 2% active. ATP-sensitive inward rectifier potassium channel 1 (Homo sapiens), P48048. Tet-inducible ROMK, thallium flux fluorescence; actives lie on both sides. AID 1918, 2009. B-score at 10 µM;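 active means signal ratio slope over the read window, or its plate-corrected B-score, at least 3 SD from the plate mean, either direction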;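 further: B-score of the F/F0 ratio slope over 7 to 12 s after thallium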
Target sequence (P48048 whole entry, looked up): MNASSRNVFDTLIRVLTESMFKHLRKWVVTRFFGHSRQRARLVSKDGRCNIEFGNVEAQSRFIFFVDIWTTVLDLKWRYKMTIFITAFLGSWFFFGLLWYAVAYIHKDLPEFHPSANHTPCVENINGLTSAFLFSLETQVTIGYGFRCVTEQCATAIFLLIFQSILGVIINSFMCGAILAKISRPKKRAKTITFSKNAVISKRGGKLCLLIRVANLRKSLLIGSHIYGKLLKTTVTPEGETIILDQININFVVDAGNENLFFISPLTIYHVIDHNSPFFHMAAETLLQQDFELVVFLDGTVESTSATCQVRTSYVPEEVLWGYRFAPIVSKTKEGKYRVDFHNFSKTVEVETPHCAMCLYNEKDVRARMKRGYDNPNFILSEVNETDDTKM
ABCB1 inh – ABCB1 efflux pump inhibitors, primary screen, cell-based, multiplex, flow cytometry, ABCG2 counter-screen. AID 1326, 2008. CCRF-Adr cells, JC-1 efflux. 190,000 tested, 0.067% active. inhibition, % at 6.6 µM; in the data active means inhibition above about 40%;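 further: 0% = vehicle and 100% = reference inhibitor; higher value means more JC-1 retained so stronger ABCB1 efflux block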
TRPN1 ag – zebrafish TRPN1 channel agonists, primary screen, cell-based, HEK293, calcium fluorescence. HEK293 zebrafish TRPN1-YFP, Fluo-8 calcium fluorescence; 100% = response to 87 µM carbachol. activation, % at 3 µM. 220,000 tested, 0.18% active. transient receptor potential cation channel N1 (TRPN1/NompC), Danio rerio. AID 1424, 2008;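 active means activation above its plate's cutoff, the mean activation of test wells on that plate plus 3 SD, cut at about 19% in these data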;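 further: 0% = DMSO alone and 100% = 87 µM carbachol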
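Material: zebrafish TRPN1-YFP in HEK293 cells; Doses: single test compound dose, 3 µM nominal, 0.3% DMSO; Timing: dye loading 1 h at 37 °C, then 30 min room temperature; Technique: intracellular calcium fluorescence with Fluo-8; Benchmarks: high carbachol 87 µM, low DMSO alone.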
TRPML3 ag – human TRPML3 channel agonists, primary screen, cell-based, HEK293 TRPML3-YFP, Fluo-8 calcium fluorescence, 3 µM | Mucolipin-3 (Homo sapiens), Q8TDD5 | 100% = the carbachol control signal | AID 1448, 2008 | 220,000 tested, 0.29% active | activation, % at 3 µM;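 active means activation above its plate's cutoff, the mean activation of the plate's test wells plus 3 SD, cut at about 12% in these data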;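 further: 0% = DMSO only wells and 100% = carbachol wells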
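system = HEK293 cells stably carrying human TRPML3-YFP | doses = one concentration, 3 µM nominal, 0.3% DMSO | timing = dye loading 1 h 37 °C then 30 min ambient, 125 s read | detection = Fluo-8 calcium dye fluorescence, ex 470-495, em 515-575 nm | benchmarks = high control carbachol 87 µM, low control DMSO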
Calb biofilm kill – clotrimazole potentiators killing C. albicans biofilm, primary screen, 4-compound mixtures | 120,000 tested, 0.02% active | inhibition, % at 7.6 µM | C. albicans biofilm persisters + clotrimazole, fluorescence viability; primary screen in compound mixtures of four per well;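 further: compounds exposed to preformed 24 h biofilms for 48 h; 0% = untreated biofilm control and 100% = clotrimazole plus chlorhexidine kill blank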
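Probe or stimulus – Clotrimazole 50 µg/mL co-treatment · System – C. albicans biofilms · Schedule – 24 h biofilm formation, then 48 h compound exposure, 37 °C · Evaluation – percent inhibition of biofilm viability · Technique – 2-h Alamar Blue fluorescence, 535/590 nm excitation/emission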
ABCG2 inh – ABCG2 efflux pump inhibitors, primary screen, multiplex with ABCB1, IgMXP3 cells, flow cytometry; JC-1 efflux; Broad substrate specificity ATP-binding cassette transporter ABCG2 (Homo sapiens), Q9UNQ0; inhibition, % at 6.6 µM; AID 1325, 2008; 190,000 tested, 0.1% active;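 active means inhibition above 80%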;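 further: 0% = DMSO and 100% = nicardipine control wells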
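Times: 10 min at 25 °C | Test system: Two drug-resistant human cell lines, ABCG2 and ABCB1 | Quantity: 3 million cells/mL final, two lines in 1:1 ratio | Signal: Flow cytometry, 530 nm JC-1 signal | Dosing: Compound at 6.6 µM | Controls: Nicardipine and DMSO wells | Reagent: JC-1 as fluorescent efflux pump substrate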
ROMK hit retest – ROMK channel modulator hit retest, confirmation, cell-based, thallium flux, duplicate, resupplied hits | shares compounds with ROMK primary | 3,000 tested, 54% active | AID 1917, 2009 | fluorescence ratio; hits give low values | normalized thallium flux (F/F0 slope) at 10 µM;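 active means Flux at 10 µM at least 3 SD below or above vehicle control mean in one or both replicates; inconclusive means no clear call, values can overlap the other calls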
The depositor's hits bear a star; ? = inconclusive; / = no result shown. Only a selection was taken, and hits are over-represented in it overall.

SMILES	ROMK primary	ABCB1 inh	TRPN1 ag	TRPML3 ag	Calb biofilm kill	ABCG2 inh	ROMK hit retest
COc1ccc(OCCNc2cc(N3CCCCC3)ccc2[N+](=O)[O-])cc1	/	1	1	0	/	3	/
COC(=O)c1cc(NC(=O)c2cccc(C(F)(F)F)c2)c(=O)oc1C	0.49	1	0	1	11	12	/
CCn1cc(C(=O)N2CCc3ccccc32)c(=O)c2cc(S(=O)(=O)N(C)C3CCCCC3)ccc21	-2.8*	2	1	8	13	12	0.077
Cc1[nH]nc(SCC(=O)NCc2ccccc2)c1[N+](=O)[O-]	-2.3*	0	2	1	12	0	0.074
CCN(CC)C(=O)CSc1nc2ccccc2c(=O)n1CC1CCCCC1	-2.4	4	-1	-1	/	8	0.061*
CN1CCN(Cc2c(O)ccc3cc(-c4ccccn4)c(=O)oc23)CC1	-3.3*	0	0	0	29	5	0.059*
Cn1c(SCC(=O)NNC(=O)c2ccc(Cl)cc2)nnc1-c1cccnc1	1.5	0	0	1	2	1	/
CCCNC(=O)c1nnsc1S(=O)(=O)c1ccc(Cl)cc1	-4.9*	0	0	5	34*	1	0.047*
O=C1c2cccc3c(N4CCCCC4)ccc(c23)C(=O)N1c1ccc(O)cc1	-3.1*	4	20*	12*	12	11	0.051*
O=C(CCn1cnc2ccccc2c1=O)Nc1nc(-c2ccc(Br)cc2)cs1	/	0	-1	0	2	-3	/
C/C(O)=C\c1nc2ccccc2oc1=O	/	1	2	0	/	3	0.074
Cc1ccc(-c2csc3ncnc(SCc4ccc(C(=O)O)cc4)c23)cc1	1.7	0	-1	2	4	0	/
O=C1/C(=C\Nc2ccc(OC(F)(F)F)cc2)CCN1c1ncccn1	2.9*	/	-1	1	/	/	0.083
N#C[C@H]1[C@H](c2ccccc2)[C@](C#N)(C(=O)c2ccccc2)[C@@H]2C=Cc3ccccc3N21	-2.8*	3	-1	-1	/	9	0.074
O=C(Nc1ccc[n+](CC(=O)c2cccc3ccccc23)c1)c1ccccc1	-2.8*	2	0	1	-1	9	0.056*
CCOC(=O)c1c(C)oc2ccc(NS(=O)(=O)c3ccc4c5c(cccc35)C(=O)N4)cc12	-3*	0	0	-1	/	-1	0.084
O=C(COc1ccc(Cl)cc1Cl)NCc1ccco1	-0.55	1	-1	-1	/	29	/
Cc1ccc(S(=O)(=O)N2CCC(=O)N(CCOC(=O)Nc3ccc(C)c(C)c3)CC2)cc1	0.36	1	1	1	9	3	/
CC(=O)Nc1ccc(/C=N/NC(=S)NC(C)C)cc1	-0.32	0	0	0	10	1	/
CC(C)c1nnc(NC(=O)C2CCN(S(=O)(=O)c3ccc(-n4cnnn4)cc3)CC2)s1	-0.063	0	0	1	9	0	/
COc1ccc2c(c1)Cc1sc(NC(=O)c3cccs3)nc1-2	-4.1*	0	0	1	/	1	0.076
O=C(C[n+]1cccc(CNC(=O)c2ccc(OC(F)F)cc2)c1)Nc1ccccc1Cl	/	1	1	0	10	7	/
COc1ccc2c(c1)nc(NCCCO)n2Cc1ccccc1	/	/	1	1	15	/	/
COc1ccccc1C(=O)O/N=C(\N)c1ccccn1	/	/	1	-1	10	/	0.083
